According to ChEMBL document CHEMBL1141075, “4-Oxo-4,7-dihydrothieno[2,3-b]pyridines as non-nucleoside inhibitors of human cytomegalovirus and related herpesvirus polymerases” (J Med Chem, 2005):

Columns and labels:
[1] = Toxicity on uninfected human foreskin fibroblast cells determined in microscopic evaluation and quantitative neutral red dye uptake assay; type: cell-based; details: uninfected human foreskin fibroblast (HFF) cells
How it was run: (§1)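 Uninfected cells were seeded as subconfluent monolayers and exposed to compound for 3 days. Viability was judged both by microscopic inspection and by quantitative neutral red dye uptake, giving CC50.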

[2] = molecular target: T1, DNA polymerase catalytic subunit (Herpes simplex virus (type 1 / strain 17), UniProt P04293); assay: Inhibition of herpes simplex virus type 1 DNA polymerase (95 uL) activity in a solution containing […] HEPES (pH 7.5), incubation for 12 minutes at 26 degrees C; set-up: species or system Human alphaherpesvirus 1
T1 sequence (P04293 whole entry): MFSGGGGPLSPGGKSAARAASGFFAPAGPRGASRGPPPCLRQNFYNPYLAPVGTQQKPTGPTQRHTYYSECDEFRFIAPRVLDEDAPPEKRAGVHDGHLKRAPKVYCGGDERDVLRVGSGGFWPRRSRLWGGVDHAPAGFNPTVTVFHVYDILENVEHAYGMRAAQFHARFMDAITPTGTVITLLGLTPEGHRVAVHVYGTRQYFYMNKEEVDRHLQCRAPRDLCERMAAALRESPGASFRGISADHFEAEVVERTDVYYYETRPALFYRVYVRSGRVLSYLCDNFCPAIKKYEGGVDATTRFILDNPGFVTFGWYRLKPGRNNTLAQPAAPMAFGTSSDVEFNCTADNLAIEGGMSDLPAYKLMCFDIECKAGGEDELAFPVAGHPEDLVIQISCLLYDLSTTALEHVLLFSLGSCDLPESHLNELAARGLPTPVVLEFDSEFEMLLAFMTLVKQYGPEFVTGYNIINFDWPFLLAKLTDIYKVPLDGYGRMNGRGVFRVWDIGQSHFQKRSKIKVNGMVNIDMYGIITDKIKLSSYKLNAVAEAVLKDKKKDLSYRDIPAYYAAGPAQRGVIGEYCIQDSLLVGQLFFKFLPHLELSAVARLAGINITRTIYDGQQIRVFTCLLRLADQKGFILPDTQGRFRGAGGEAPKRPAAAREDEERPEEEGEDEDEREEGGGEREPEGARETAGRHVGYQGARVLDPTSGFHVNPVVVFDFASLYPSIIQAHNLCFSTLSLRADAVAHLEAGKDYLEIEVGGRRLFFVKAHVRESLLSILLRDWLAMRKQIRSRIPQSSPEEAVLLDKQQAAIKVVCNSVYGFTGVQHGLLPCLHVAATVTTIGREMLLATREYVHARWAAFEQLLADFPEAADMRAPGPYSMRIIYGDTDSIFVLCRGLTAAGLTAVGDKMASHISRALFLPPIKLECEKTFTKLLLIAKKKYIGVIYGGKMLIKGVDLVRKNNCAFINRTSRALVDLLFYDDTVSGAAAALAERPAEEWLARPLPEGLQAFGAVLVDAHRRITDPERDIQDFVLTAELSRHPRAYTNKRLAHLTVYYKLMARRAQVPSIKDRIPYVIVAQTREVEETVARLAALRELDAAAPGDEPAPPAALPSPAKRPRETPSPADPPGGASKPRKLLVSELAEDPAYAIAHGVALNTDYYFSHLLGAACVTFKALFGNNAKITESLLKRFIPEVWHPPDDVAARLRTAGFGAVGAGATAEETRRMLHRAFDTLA

HFF [3] = assay: Antiviral activity against Varicella-Zoster virus (Webster strain) grown on human foreskin fibroblast cells determined by vedduction in plaque formation upon incubation at 37 degrees C with the compound dissolved in DMSO until plaque were formed; type: functional, cell-based
How it was run: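 Monolayers of human foreskin fibroblasts were infected with about 50 PFU per well for 1 h at 37 °C. The inoculum was then replaced with DMEM containing 10% FBS, 0.8% carboxymethyl cellulose and diluted compound from 200-fold DMSO stocks. Plates were incubated at 37 °C until plaques formed. Plaques were counted microscopically or after 0.1% crystal violet staining. IC50 came from linear regression of % inhibition versus untreated controls.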

[4] = molecular target: T2, DNA polymerase alpha catalytic subunit (Homo sapiens, UniProt P09884); assay: Inhibition of human alpha DNA polymerase (95 uL) activity in a solution containg […] HEPES (pH 7.5) upon incubation for 12 minutes at 26 degrees C with the compound dissolved in DMSO
T2 sequence (P09884 whole entry): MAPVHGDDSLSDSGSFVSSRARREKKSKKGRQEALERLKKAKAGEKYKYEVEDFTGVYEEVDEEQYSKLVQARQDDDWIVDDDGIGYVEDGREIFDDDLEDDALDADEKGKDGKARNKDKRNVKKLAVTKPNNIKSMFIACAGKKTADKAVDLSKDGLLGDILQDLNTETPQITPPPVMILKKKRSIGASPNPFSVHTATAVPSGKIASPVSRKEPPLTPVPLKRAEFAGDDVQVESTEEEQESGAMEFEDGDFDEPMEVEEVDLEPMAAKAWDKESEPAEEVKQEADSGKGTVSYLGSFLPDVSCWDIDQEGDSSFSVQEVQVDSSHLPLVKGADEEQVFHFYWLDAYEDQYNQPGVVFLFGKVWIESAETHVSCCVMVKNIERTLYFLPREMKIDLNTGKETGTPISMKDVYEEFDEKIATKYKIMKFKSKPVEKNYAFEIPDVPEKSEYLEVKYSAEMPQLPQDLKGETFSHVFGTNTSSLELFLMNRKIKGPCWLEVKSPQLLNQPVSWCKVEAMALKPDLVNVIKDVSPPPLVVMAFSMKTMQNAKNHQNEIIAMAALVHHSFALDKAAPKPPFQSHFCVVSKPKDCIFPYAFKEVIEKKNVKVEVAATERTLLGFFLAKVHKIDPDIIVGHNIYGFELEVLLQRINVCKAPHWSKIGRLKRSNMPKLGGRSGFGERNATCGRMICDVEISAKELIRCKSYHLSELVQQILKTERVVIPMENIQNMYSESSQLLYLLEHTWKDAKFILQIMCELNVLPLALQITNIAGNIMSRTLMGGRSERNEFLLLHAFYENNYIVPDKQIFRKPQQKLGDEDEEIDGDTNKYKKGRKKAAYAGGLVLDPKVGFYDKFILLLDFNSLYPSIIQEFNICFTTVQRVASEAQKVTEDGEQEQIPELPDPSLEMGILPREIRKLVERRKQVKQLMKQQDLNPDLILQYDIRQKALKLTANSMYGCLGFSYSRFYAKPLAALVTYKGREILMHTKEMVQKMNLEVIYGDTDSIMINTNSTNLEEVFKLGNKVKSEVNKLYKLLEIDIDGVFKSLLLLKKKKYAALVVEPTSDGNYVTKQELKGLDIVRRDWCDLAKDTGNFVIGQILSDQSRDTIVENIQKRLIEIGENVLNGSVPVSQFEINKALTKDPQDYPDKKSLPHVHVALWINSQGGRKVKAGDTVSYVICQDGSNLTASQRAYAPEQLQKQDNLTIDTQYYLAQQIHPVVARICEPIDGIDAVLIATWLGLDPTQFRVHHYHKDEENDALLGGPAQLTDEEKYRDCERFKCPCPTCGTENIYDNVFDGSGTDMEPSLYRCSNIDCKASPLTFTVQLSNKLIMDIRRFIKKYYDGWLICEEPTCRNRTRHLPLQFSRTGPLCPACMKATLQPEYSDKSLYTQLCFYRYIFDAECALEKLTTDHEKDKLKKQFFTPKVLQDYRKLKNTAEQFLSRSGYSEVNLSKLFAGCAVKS

Vero [5] = assay: Antiviral activity against herpes simplex virus type 1 (KOS strain) grown on human foreskin fibroblast cells determined by vedduction in plaque formation upon incubation at 37 degrees C with the compound dissolved in DMSO until plaque were formed; type: functional, cell-based
How it was run: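 HSV-1 KOS, about 50 PFU per well, was adsorbed for 1 h at 37 °C. The inoculum was then replaced with drug dilutions from 200-fold DMSO stocks in DMEM containing 10% FBS and 0.8% carboxymethyl cellulose. Cultures were kept at 37 °C until plaques appeared. Plaques were counted microscopically or by crystal violet staining (0.1% in 20% ethanol). IC50 came from linear regression of % inhibition relative to the uninhibited control.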

[6] = Toxicity on uninfected African green monkey kidney cells determined in microscopic evaluation and quantitative neutral red dye uptake assay; type: cell-based; details: chlorocebus sabaeus, uninfected African green monkey kidney (Vero) cells; how it was run: as §1
HFF [7] = assay: Antiviral activity against human cytomegalovirus (Davis strain) grown on human foreskin fibroblast cells determined by reduction in plaque formation upon incubation at 37 degrees C with the compound dissolved in DMSO; type: functional, cell-based
Vero [8] = assay: cells; details: Chlorocebus sabaeus, 1 h
Vero [9] = assay: cells; details: Chlorocebus sabaeus, 1 h; remark: listed apart in the source
Vero [10] = assay: cells; details: Chlorocebus sabaeus, 1 h; remark: listed apart in the source
Vero [11] = assay: cells; details: Chlorocebus sabaeus, 1 h; remark: listed apart in the source
Vero [12] = assay: cells; details: Chlorocebus sabaeus, 1 h; remark: listed apart in the source
Vero [13] = assay: cells; details: Chlorocebus sabaeus, 1 h; remark: listed apart in the source
Vero [14] = assay: cells; details: Chlorocebus sabaeus, 1 h; remark: listed apart in the source
Vero [15] = assay: cells; details: Chlorocebus sabaeus, 1 h; remark: listed apart in the source
Vero [16] = assay: cells; details: Chlorocebus sabaeus, 1 h; remark: listed apart in the source
HFF [17] = assay: Antiviral activity against human cytomegalovirus Ad169 (V823A) plaque forming unit grown on Human foreskin fibroblast cells upon incubation for 1 hour at 37 degrees C with compound dissolved in DMSO; type: functional, cell-based
How it was run: (§2)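 Plaque reduction: about 50 PFU added per well of a 24-well dish of the appropriate cells, 1 h at 37 °C, then the inoculum was replaced by drug-containing DMEM with 10% FBS and 0.8% carboxymethyl cellulose. DMSO stocks were 200-fold. Plates were held at 37 °C until plaques formed. Plaques were counted microscopically or after crystal violet stain. Percent inhibition was taken against the uninhibited control, with IC50 by linear regression.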

HFF [18] = assay: Antiviral activity against human cytomegalovirus Ad169 (WT) plaque forming unit grown on Human foreskin fibroblast cells upon incubation for 1 hour at 37 degrees C with compound dissolved in DMSO; type: functional, cell-based; how it was run: as §2

Compound | CC50 [1] [µM] | IC50 [2] [µM] | IC50 (HFF [3]) [µM] | IC50 [4] [µM] | IC50 (Vero [5]) [µM] | CC50 [6] [µM] | IC50 (HFF [7]) [µM] | IC50 (Vero [8]) [µM] | IC50 (Vero [9]) [µM] | IC50 (Vero [10]) [µM] | IC50 (Vero [11]) [µM] | IC50 (Vero [12]) [µM] | IC50 (Vero [13]) [µM] | IC50 (Vero [14]) [µM] | IC50 (Vero [15]) [µM] | IC50 (Vero [16]) [µM] | IC50 (HFF [17]) [µM] | IC50 (HFF [18]) [µM]
Cn1cc(C(=O)NCc2ccc(Cl)cc2)c(=O)c2cc(CCCO)sc21 | > 100 | 0.5 | 0.09 | > 40 | 3 | > 100 | 0.6 | – | – | – | – | – | – | – | – | – | – | –
Nc1nc2c(ncn2COCCO)c(=O)[nH]1 [ACYCLOVIR] | > 100 | – | – | – | – | > 100 | – | > 10 | 4.4 | 5.4 | > 10 | > 10 | 3.5 | 2.4 | > 10 | 2.8 | – | –
Nc1nc2c(ncn2COC(CO)CO)c(=O)[nH]1 [GANCICLOVIR] | > 100 | – | – | – | – | > 100 | – | – | – | – | – | – | – | – | – | – | 0.8 | 0.8
